In ChEMBL document CHEMBL1132160, “Structure-antiviral activity relationship in the series of pyrimidine and purine N-[2-(2-phosphonomethoxy)ethyl] nucleotide analogues. 1. Derivatives substituted at the carbon atoms of the base” (J Med Chem, 1999):
≈ marks a conversion by molar mass, not a printed value.

Tests used:
Vaccinia virus [1] = test: Inhibitory activity against vaccinia virus (VV); format: functional, organism-based; conditions: Orthopoxvirus vaccinia
Method in brief: (§1)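 Confluent E6SM cell cultures were inoculated with 100 CCID50 of virus and left for 1 h adsorption, then residual virus was removed. Cultures were incubated with test compound at serial concentrations (400, 200, 100, ... μg/mL). Virus-induced cytopathicity was scored once it reached completion in untreated infected control cultures.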

[2] = Inhibitory activity against herpes simplex virus type 2 (HSV-2) 196 strain; format: functional
Method in brief: (§2)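 Confluent E6SM cell cultures were inoculated with 100 CCID50 of virus and allowed 1 h for adsorption. Residual virus was then removed, and the cells were incubated with test compound at 400, 200, 100, ... μg/mL. Viral cytopathicity was scored once it reached completion in untreated infected controls.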

Cytomegalovirus [3] = test: Inhibitory activity against cytomegalovirus (CMV) Davis strain; format: functional, organism-based; conditions: Human betaherpesvirus 5
Method in brief: (§3)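 HEL cell cultures, grown to confluence, received 100 CCID50 of virus. After 1 h adsorption, the inoculum was removed and the cultures were incubated with serial concentrations of compound (400, 200, 100, ... μg/mL).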

[4] = Inhibitory activity against murine sarcoma virus induced transformation of murine C3H/3T3 embryo fibroblasts; format: functional, Mus musculus
Method in brief: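 Murine C3H/3T3 embryo fibroblasts were seeded at 5 × 10⁵ cells/mL. After 24 h they were infected with 80 focus-forming units of MSV for 90–120 min at 37 °C. The medium was then replaced with fresh medium containing various compound concentrations, and transformation was examined microscopically after 6 days.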

Human alphaherpesvirus 1 [5] = test: Inhibition of herpes simplex virus type 1 (HSV-1) F strain; format: functional, organism-based; method in brief: as §2
Human alphaherpesvirus 1 [6] = test: Inhibitory activity against herpes simplex virus type 1 (HSV-1) KOS strain; format: functional, organism-based; method in brief: as §2
[7] = test system: Human immunodeficiency virus 1; test: Inhibitory activity of compound against human immunodeficiency virus type 1 (HIV-1) induced cytopathogenicity in MT-4 cells; format: functional, organism-based; conditions: Human immunodeficiency virus 1, MT4
Method in brief: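 Human MT-4 cells (~4 × 10⁵ cells/mL) were infected with 100 CCID50 of HIV-1 (IIIB)/mL and seeded into wells containing compound dilutions. After 5 days at 37 °C, viable cells were counted by trypan blue exclusion in a blood cell counting chamber.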

Human alphaherpesvirus 2 [8] = test: Inhibitory activity against herpes simplex virus type 2 (HSV-2) G strain; format: functional, organism-based; method in brief: as §2
Human alphaherpesvirus 2 [9] = test: Inhibitory activity against herpes simplex virus type 2 (HSV-2) Lyons strain; format: functional, organism-based; method in brief: as §2
Cytomegalovirus [10] = test: Inhibitory activity against cytomegalovirus (CMV) AD 169 strain; format: functional, organism-based; conditions: Human betaherpesvirus 5; method in brief: as §3
Human alphaherpesvirus 1 [11] = test: Inhibitory activity against herpes simplex virus type 1 (HSV-1) McIntyre strain; format: functional, organism-based; method in brief: as §2
HEL = test: Compound was evaluated for inhibitory activity against varicella zoster virus thymidine kinase (VZV TK-) 07/1 strain; NA=not active; format: functional, cell-based, Homo sapiens
[12] = test system: Human immunodeficiency virus 1; test: Inhibition of human immunodeficiency virus type 1 (HIV-1) induced cytopathogenicity in CEM cells; format: functional, organism-based; conditions: Human immunodeficiency virus 1, CCRF-CEM
Method in brief: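 CEM cells (~3 × 10⁵ cells/mL) were infected with 100 CCID50 of HIV-1 (IIIB)/mL and plated with dilutions of compound. After 4 days at 37 °C, giant cell formation was assessed microscopically.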

[13] = test system: Human immunodeficiency virus 2; test: Inhibition of human immunodeficiency virus type 2 (HIV-2) induced cytopathogenicity in CEM cells; format: functional, organism-based; conditions: Human immunodeficiency virus 2, CCRF-CEM
[14] = test system: Human immunodeficiency virus 2; test: Inhibitory activity against human immunodeficiency virus type 2 (HIV-2) induced cytopathogenicity in MT-4 cells; format: functional, organism-based; conditions: Human immunodeficiency virus 2, MT4
Vaccinia virus [15] = test: Inhibitory activity against vaccinia virus (VV).; format: functional, organism-based, Orthopoxvirus vaccinia; method in brief: as §1
Human alphaherpesvirus 1 [16] = test: Inhibitory activity against herpes simplex virus type 1 (HSV-1) KOS strain.; format: functional, organism-based; method in brief: as §2
Human alphaherpesvirus 1 [17] = test: Inhibitory activity against herpes simplex virus type 1 thymidine kinase (HSV-1 TK-) VMW 1837 strain.
Human alphaherpesvirus 1 [18] = test: Inhibitory activity against herpes simplex virus type 1 (HSV-1) F strain; format: functional, organism-based; method in brief: as §2
E6SM = test: Inhibitory activity against herpes simplex virus type 2 (HSV-2) Lyons strain.; format: functional, cell-based, Homo sapiens; method in brief: as §2
Human alphaherpesvirus 2 [19] = test: Inhibitory activity against herpes simplex virus type 2 (HSV-2) 196 strain.; format: functional, organism-based; method in brief: as §2
Human alphaherpesvirus 2 [20] = test: Inhibitory activity against herpes simplex virus type 2 (HSV-2) G strain.; format: functional, organism-based; method in brief: as §2
Human alphaherpesvirus 1 [21] = test: Iactivity against herpes simplex virus type 1 (HSV-1) McIntyre strain.; format: functional, organism-based; method in brief: as §2

Structure (SMILES)	EC50 (Vaccinia virus [1]) [µg/mL]	EC50 [2] [µg/mL]	EC50 (Cytomegalovirus [3]) [µg/mL]	EC50 [4] [µg/mL]	EC50 (Human alphaherpesvirus 1 [5]) [µg/mL]	EC50 (Human alphaherpesvirus 1 [6]) [µg/mL]	EC50 [7] [µg/mL]	EC50 (Human alphaherpesvirus 2 [8]) [µg/mL]	EC50 (Human alphaherpesvirus 2 [9]) [µg/mL]	EC50 (Cytomegalovirus [10]) [µg/mL]	EC50 (Human alphaherpesvirus 1 [11]) [µg/mL]	EC50 (HEL)	EC50 [14] [µg/mL]	EC50 (Vaccinia virus [15])	EC50 (Human alphaherpesvirus 1 [16])	EC50 (Human alphaherpesvirus 1 [17])	EC50 (Human alphaherpesvirus 1 [18])	EC50 (E6SM)	EC50 (Human alphaherpesvirus 2 [19])	EC50 (Human alphaherpesvirus 2 [20])	further results
Nc1nc(N)c2ncn(CCOCP(=O)(O)O)c2n1 [PMEDAP]	20 (≈ 69.4 µM)	0.07 (≈ 0.243 µM)	10 (≈ 34.7 µM)	0.6 (≈ 2.08 µM)	2 (≈ 6.94 µM)	2 (≈ 6.94 µM)	2.67 (≈ 9.26 µM)	0.2 (≈ 0.694 µM)	0.07 (≈ 0.243 µM)	10 (≈ 34.7 µM)	2 (≈ 6.94 µM)	–	–	–	–	–	–	–	–	–	–
Nc1ncnc2c1ccn2CCOCP(=O)(O)O	150 (≈ 551 µM)	200 (≈ 735 µM)	> 50	4.1 (≈ 15.1 µM)	150 (≈ 551 µM)	200 (≈ 735 µM)	7.56 (≈ 27.8 µM)	70 (≈ 257 µM)	100 (≈ 367 µM)	> 50	100 (≈ 367 µM)	Not Active	8.27 (≈ 30.4 µM)	–	–	–	–	–	–	–	EC50 [12]: 4 µg/mL (≈ 14.7 µM); EC50 [13]: 2.5 µg/mL (≈ 9.18 µM)
Nc1cc2c(ncn2CCOCP(=O)(O)O)c(O)n1	150 (≈ 520 µM)	7 (≈ 24.3 µM)	1.5 (≈ 5.2 µM)	2.9 (≈ 10.1 µM)	7 (≈ 24.3 µM)	4.5 (≈ 15.6 µM)	> 20	12 (≈ 41.6 µM)	7 (≈ 24.3 µM)	2 (≈ 6.94 µM)	4 (≈ 13.9 µM)	–	> 20	–	–	–	–	–	–	–	–
CC(C)OP(=O)(COCCn1cnc2c(Cl)nc(N)nc21)OC(C)C	–	–	10 (≈ 25.5 µM)	> 100	–	–	> 100	–	–	40 (≈ 102 µM)	–	–	> 100	Not Active	Not Active	Not Active	Not Active	Not Active	Not Active	Not Active	EC50 (Human alphaherpesvirus 1 [21]): Not Active
CCOP(=O)(O)COCCn1cnc2c(O)nc(N)nc21	20 (≈ 63 µM)	2 (≈ 6.3 µM)	0.15 (≈ 0.473 µM)	0.24 (≈ 0.757 µM)	2 (≈ 6.3 µM)	2 (≈ 6.3 µM)	2.6 (≈ 8.2 µM)	0.7 (≈ 2.21 µM)	2 (≈ 6.3 µM)	0.15 (≈ 0.473 µM)	2 (≈ 6.3 µM)	–	–	–	–	–	–	–	–	–	–
CC(C)OP(=O)(COCCn1cnc2c(N)nc(Cl)nc21)OC(C)C	–	–	0.7 (≈ 1.79 µM)	> 100	–	–	> 20	–	–	0.65 (≈ 1.66 µM)	–	Not Active	–	Not Active	Not Active	Not Active	Not Active	Not Active	Not Active	Not Active	EC50 (Human alphaherpesvirus 1 [21]): Not Active
Nc1cnn(CCOCP(=O)(O)O)c(=O)n1	–	–	> 100	> 100	–	–	> 100	–	–	> 100	–	–	> 100	–	Not Active	Not Active	Not Active	Not Active	Not Active	Not Active	EC50 (Human alphaherpesvirus 1 [21]): Not Active
CC(C)CCCCCOP(=O)(O)COCCn1cnc2c(O)nc(N)nc21	–	240 (≈ 598 µM)	> 50	–	240 (≈ 598 µM)	240 (≈ 598 µM)	> 100	240 (≈ 598 µM)	240 (≈ 598 µM)	> 50	240 (≈ 598 µM)	–	> 100	–	–	–	–	–	–	–	–
CC(C)OP(=O)(COCCn1cnc2nc(N)nc(O)c21)OC(C)C	> 200	> 200	> 50	> 200	> 200	> 200	–	> 200	> 200	> 50	> 200	Not Active	–	–	–	–	–	–	–	–	EC50 [12]: > 100 µg/mL; EC50 [13]: > 100 µg/mL
Nc1ncc2ncn(CCOCP(=O)(O)O)c2n1	–	150 (≈ 549 µM)	> 100	0.1 (≈ 0.366 µM)	20 (≈ 73.2 µM)	70 (≈ 256 µM)	40.9 (≈ 150 µM)	400 (≈ 1460 µM)	70 (≈ 256 µM)	> 100	20 (≈ 73.2 µM)	–	50 (≈ 183 µM)	Not Active	–	–	–	–	–	–	–
